# Reference: PMC8263925 (The Journal of General Physiology, 2021)
# Numbering of substitutions follows the chain as printed.
# Tests used:
# monomeric Hv1 = target: T1, monomeric Hv1 (Homo sapiens, UniProt Q96D96); test: Inside-out patch time course of inhibition, monomeric Hv1 chimera; assay type: cell-based; conditions: 50 µM
# T1 sequence (Q96D96 97-227 limits assumed): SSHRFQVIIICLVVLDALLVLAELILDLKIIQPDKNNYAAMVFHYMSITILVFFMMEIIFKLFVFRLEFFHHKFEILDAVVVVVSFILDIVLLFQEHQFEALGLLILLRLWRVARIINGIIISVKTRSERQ
# Hv1 E153C = target: T2, Hv1 E153C (Homo sapiens, UniProt Q96D96, E153C); test: Inside-out patch time course of inhibition, mutant channel; assay type: cell-based
# T2 sequence (Q96D96 1-273 E153C): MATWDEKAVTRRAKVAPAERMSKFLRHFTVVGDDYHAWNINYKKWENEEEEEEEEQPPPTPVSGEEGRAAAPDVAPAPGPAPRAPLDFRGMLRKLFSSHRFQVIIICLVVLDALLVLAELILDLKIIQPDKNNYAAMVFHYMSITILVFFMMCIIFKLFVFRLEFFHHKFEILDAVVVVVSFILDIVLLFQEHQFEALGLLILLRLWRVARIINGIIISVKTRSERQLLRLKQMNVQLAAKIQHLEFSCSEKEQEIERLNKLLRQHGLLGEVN
# Summary of the method: (§1)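 Xenopus oocytes injected with mutant-channel mRNA 1–3 d earlier, kept at 18°C in ND96. Inside-out patches at 22 ± 1°C in symmetric Mes/TEA solutions, pH 6.0. Held at −40 mV and pulsed to +120 mV at relative depolarization time 0.2 (3 s/15 s). 50 µM perfused into bath. End-pulse current leak- and rundown-corrected. Decay fitted double-exponentially (τfast, τslow, cfast, cslow); washout recovery single-exponentially (τoff).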
# Hv1 W207Y = target: T3, Hv1 W207Y (Homo sapiens, UniProt Q96D96, W207Y); test: as above; assay type: cell-based; conditions: 50 µM
# T3 sequence (Q96D96 1-273 W207Y): T2 sequence (Q96D96 1-273 E153C) with C153E, W207Y
# Summary of the method: as §1
# Hv1 R208K = target: T4, Hv1 R208K (Homo sapiens, UniProt Q96D96, R208K); test: as above; assay type: cell-based; conditions: 50 µM; fast component not resolved from slow component
# T4 sequence (Q96D96 1-273 R208K): T2 sequence (Q96D96 1-273 E153C) with C153E, R208K
# Summary of the method: as §1
# Hv1 F156A = target: T5, Hv1 F156A (Homo sapiens, UniProt Q96D96, F156A); test: as above; assay type: cell-based; conditions: 50 µM
# T5 sequence (Q96D96 1-273 F156A): T2 sequence (Q96D96 1-273 E153C) with C153E, F156A
# Summary of the method: as §1
# Hv1 WT [1] = target: T6, Hv1 WT (Homo sapiens, UniProt Q96D96); test: G-V; assay type: cell-based
# T6 sequence (Q96D96 1-273): T2 sequence (Q96D96 1-273 E153C) with C153E
# Summary of the method: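 Oocytes expressing WT channel (mRNA injected 1–3 d before). Inside-out patches at 22 ± 1°C; bath and pipette 100 mM Mes, 30 mM TEA methanesulfonate, 5 mM TEA chloride, 5 mM EGTA, pH 6.0. Steps to −20 to +130 mV, tails at −40 mV, with or without 50 µM in bath. G = (Itest − Itail)/(Vtest − Vtail), rundown-corrected via reference step. Boltzmann fit gave V1/2 and slope. ≥5 patches, SEM.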
# Hv1 WT [2] = target: T6, Hv1 WT; test: Kinetic simulation of HIF-mediated inhibition, four-state model S; conditions: room temperature, closed VSD
# Hv1 WT [3] = target: T6, Hv1 WT; assay type: cell-based
# Summary of the method: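 WT channel in inside-out oocyte patches, symmetric pH 6.0, 22 ± 1°C. Holding −40 mV, depolarization to +120 mV; relative depolarization time td/(tr + td) of 0.1, 0.2, 0.3 or 0.5. 50 µM perfused into bath, then washed out. End-pulse current normalized. Decay fitted double-exponentially (τfast, τslow, weights, c∞); recovery fitted single-exponentially. n = 7, 7, 5, 8 per RDT; SEM.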
# [4] = 50 μM, double-exponential fit, RDT 0.1-0.5
compound,measurement,setting,value
"Cc1[nH]c(N)nc1CCC(=O)c1cc(F)cc(F)c1 [HIF, 3-(2-amino-5-methyl-1H-imidazol-4-yl)-1-(3,5-difluorophenyl)propan-1-one]",extent of inhibition compared with WT,monomeric Hv1,not reduced
same,total extent of inhibition vs WT,Hv1 E153C; 50 µM,did not decrease
same,"relative contribution of the slow component, cslow / (cfast + cslow)","Hv1 E153C; 50 μM, RDT = 0.2",0.80
same,"τoff, recovery from inhibition","Hv1 E153C; after 50 µM, RDT = 0.2",294 ± 57 s
same,reduction of the extent of inhibition vs WT,Hv1 W207Y,38%
same,τslow,Hv1 W207Y,> 200 s
same,extent of inhibition compared with WT,Hv1 R208K,slightly increased
same,effect of mutation on inhibition,Hv1 F156A,did not result in any significant change
same,shift to more positive potentials in the V1/2 of activation,"Hv1 WT [1]; 50 μM, pHi = pHo = 6.0",~15 mV
same,slope of G-V curve in the presence of inhibitor,"Hv1 WT [1]; 50 µM, pHi = pHo = 6.0 (11 ± 1 without HIF)",13 ± 1 mV
same,V1/2 of G-V curve in the presence of inhibitor,"Hv1 WT [1]; 50 µM, pHi = pHo = 6.0 (53 ± 3 mV without HIF)",68 ± 2 mV
same,energy barriers to cross in and out of site 2,Hv1 WT [2],~20 kcal/mol
same,"relative contribution of the slow component, cslow / (cfast + cslow)","Hv1 WT [3]; 50 μM, RDT = 0.2",0.51
same,"τfast, time constant of fast component of inhibition",Hv1 WT [3]; [4],< 5 s
same,"τslow, time constant of slow component of inhibition",Hv1 WT [3]; [4],> 40 s
same,"τslow, RDTon = 0.1/τslow, RDTon = 0.5","Hv1 WT [3]; 50 μM, experimental",1.15 ± 0.20
same,"τoff, recovery from inhibition","Hv1 WT [3]; after 50 µM, RDT = 0.2",94 ± 7 s
same,"τoff, time constant of recovery from inhibition","Hv1 WT [3]; after 50 μM, single-exponential fit, RDT 0.1-0.5",≥ 80 s
